Bioassay records from PubChem.
The entries come from a sample that favours hits as a whole.
PTK2B oligo ant – blocks oligomerization of human Pyk2 in cells; Q14289; Q293 cells, Pyk2 FERM NanoBiT luminescence; stronger effect = lower value; z-score (the deposit names both 25 µM and 10 µM); 0.83% of 99,000 active;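 active means Z-score of -3 or lower, scaled per plate to the spread of control and sample wells; inactive means z-score above -3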;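 further: negative z-score means lost luminescence so less FERM oligomerization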
Target sequence (Q14289 whole entry, looked up): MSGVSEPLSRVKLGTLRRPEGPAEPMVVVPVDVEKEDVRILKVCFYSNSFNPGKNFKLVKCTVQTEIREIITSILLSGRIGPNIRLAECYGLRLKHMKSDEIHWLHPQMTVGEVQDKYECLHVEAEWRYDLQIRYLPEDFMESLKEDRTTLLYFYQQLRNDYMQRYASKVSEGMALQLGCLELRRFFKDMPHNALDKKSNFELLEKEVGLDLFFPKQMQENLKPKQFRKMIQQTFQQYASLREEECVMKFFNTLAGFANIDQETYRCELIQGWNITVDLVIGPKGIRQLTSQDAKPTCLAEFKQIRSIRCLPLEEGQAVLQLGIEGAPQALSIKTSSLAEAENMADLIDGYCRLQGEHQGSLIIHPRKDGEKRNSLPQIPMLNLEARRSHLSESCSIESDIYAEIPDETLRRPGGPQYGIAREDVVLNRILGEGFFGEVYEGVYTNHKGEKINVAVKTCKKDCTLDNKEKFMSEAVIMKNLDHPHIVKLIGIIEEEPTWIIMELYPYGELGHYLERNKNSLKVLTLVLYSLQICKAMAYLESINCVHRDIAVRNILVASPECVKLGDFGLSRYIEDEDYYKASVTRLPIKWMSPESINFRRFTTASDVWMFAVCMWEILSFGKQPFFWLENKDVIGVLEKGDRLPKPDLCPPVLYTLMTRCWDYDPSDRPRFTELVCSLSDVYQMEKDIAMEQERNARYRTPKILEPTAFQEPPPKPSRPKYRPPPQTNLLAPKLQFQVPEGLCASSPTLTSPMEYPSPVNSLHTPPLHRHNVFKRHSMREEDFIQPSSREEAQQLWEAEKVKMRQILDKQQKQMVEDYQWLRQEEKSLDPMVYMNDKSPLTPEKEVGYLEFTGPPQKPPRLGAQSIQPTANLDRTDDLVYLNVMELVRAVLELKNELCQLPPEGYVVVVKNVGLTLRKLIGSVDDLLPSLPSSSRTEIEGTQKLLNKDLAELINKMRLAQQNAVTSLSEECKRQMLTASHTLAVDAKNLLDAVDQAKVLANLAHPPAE
PTEN del growth – PTEN-deleted cell growth suppression; HCT116 PTEN-null viability, CellTiter-Glo, 60 h; stronger effect = lower value; viability, % at 10 µM; 1.2% of 140,000 active; AID 827;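 active means viability at or below a set limit, 4 SD under the median of all tested compounds, cut at about 3.7% in these data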;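 further: PTEN knockout HCT116 line with beta catenin targeted HCT116 as companion control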
Lung fibro prol – blocks proliferation of human lung fibroblasts; LL 47 human lung fibroblast viability, ATP luminescence; stronger effect = lower value; 1.1% of 85,000 active; viability, % at 10 µM;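 active means viability at or below 50% in the single dose screen; inactive means viability above 50%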;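 further: compound exposure lasted 72 h before the ATP readout; 100% = median luminescence of untreated cell-only wells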
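Assay system: human lung fibroblast line LL 47, low passage. Input: 1,150 fibroblasts seeded per well. Times: overnight cell rest, 72 h compound treatment at 37 °C. Evaluation: % viability of median cell-only signal. Technique: luminescent ATP detection, CellTiter-Glo. Control set: cell-only wells, no compound.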
HCT116 bCat-KO – beta-catenin-lacking colon tumor cell growth suppression; HCT116 beta-catenin knockout viability, CellTiter-Glo, 60 h; stronger effect = lower value; viability, % at 10 µM; 1.5% of 140,000 active;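 active means viability at or under a set limit, the compound median less 4 SD, cut at about 6% in these data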;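 further: 0% = Hyamine 1622 control at 20 µM and 100% = untreated cell control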
H69AR growth 86K – blocks growth of human H69AR lung tumor cells; H69AR lung tumor viability, ATP luminescence, 72 h; stronger effect = lower value; viability, % at 10 µM; 6% of 85,000 active; AID 598;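 active means viability at or below 40%; inactive means viability above 40%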;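 further: multidrug resistant small cell line overexpressing MRP-1 efflux transporter; 100% = mean luminescence of untreated control wells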
HUVEC prolif 384 – human endothelial cell proliferation inhibition; HUVEC proliferation, CellTiter-Glo luminescence, 72 h; stronger effect = lower value; viability, % at 10 µM (by protocol); AID 648; 1.1% of 86,000 active;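 active means viability at or below 30%; inactive means viability above 30%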;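 further: 100% = median luminescence of DMSO-only cell control wells on each plate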
Active calls of the source: *; / = no result shown.

SMILES	PTK2B oligo ant	PTEN del growth	Lung fibro prol	HCT116 bCat-KO	H69AR growth 86K	HUVEC prolif 384
O=C(Nc1ccc(-c2noc(-c3cccs3)n2)cc1)c1cccnc1	-2.7	73	101	78	10*	52
CSc1nc(C)c2c(n1)N(c1cccc(C)c1)CC2	-0.11	75	/	82	/	/
Cn1c(SCC(=O)Nc2cccc(Br)c2)nnc1-c1cc2ccccc2o1	-0.05	2.2*	57	2.6*	97	92
CCOc1cc2[nH]c(=O)n(CCCCCC(=O)NCc3ccc4c(c3)OCO4)c(=O)c2cc1OCC	/	/	34*	/	18*	31
COc1ccc(CCNC(=O)C2CCN(Cc3nc(-c4ccccc4F)oc3C)CC2)cc1OC	-0.07	63	104	60	90	102
Cc1cccc(C)c1NS(=O)(=O)c1ccc(NC(=O)c2ccc(Cl)c([N+](=O)[O-])c2)cc1	/	3.3*	/	1.9*	/	/
COc1ccccc1C(=O)N/N=C/c1cnc2ccccc2n1	/	105	/	95	/	/
CCCCN1C(=O)c2ccc(C(=O)Nc3c(N)n(CCCC)c(=O)n(C)c3=O)cc2C1=O	-0.37	105	99	97	87	99
O=C(CNc1ccc2ccccc2c1)N/N=C/C=C/c1cccc([N+](=O)[O-])c1	/	90	/	92	/	/
COc1ccc(C2=CC(c3ccc(C)cc3)n3nnnc3N2)cc1 (stereo not drawn)	-0.5	90	101	83	102	101
Cc1ccc(OC(=O)c2sc(Cl)nc2C)cc1C	/	12	/	12	/	/
Cc1cc(N2CCC(C)CC2)nc(-n2nc(C)cc2C)n1	-0.41	49	93	37	1.7*	121
N/C(=N\OC(=O)Nc1ccc(Cl)cc1)c1ncc(C(F)(F)F)cc1Cl	-0.45	84	106	78	32*	67
COc1ccccc1C1Nc2cccc3cccc(c23)N1	-0.36	90	110	80	86	87
CCOc1cc(CNCCc2ccc(S(N)(=O)=O)cc2)cc(Cl)c1OCc1ccccc1	-0.22	1.9*	/	1.5*	/	/
CC1CCN(S(=O)(=O)c2ccc3c(c2)c(=O)c(C(=O)NCc2ccccc2Cl)cn3C)CC1	/	92	/	95	/	/
Cc1ccc(N2CC(C(=O)Nc3ccccc3C(=O)NC3CCCCC3)CC2=O)cc1C (stereo not drawn)	0.14	/	104	/	80	79
COc1ccc(C(=O)/C=C/c2ccc(F)cc2)c(OC(=O)c2ccc([N+](=O)[O-])cc2)c1	-2.4	3.3*	/	7	/	/
COc1ccc(N(CC(=O)Nc2cccc(C)c2C)S(=O)(=O)c2c(C)n[nH]c2C)cc1	-3.3*	91	90	96	103	85
CC(NC(=O)CN(c1cccc(C(F)(F)F)c1)S(=O)(=O)c1ccc(Cl)c([N+](=O)[O-])c1)c1ccccc1 (stereo not drawn)	/	20	/	5.8*	/	/
O=C(N1CCN(c2ccccn2)CC1)N1c2ccccc2Sc2ccccc21	-1.3	13	55	9	34*	26*
CC(=O)Oc1cc2c(cc1Cl)C1(CC(c3ccccc3Cl)O2)CC(C)(C)NC(=S)N1 (stereo not drawn)	-0.46	2.0*	92	2.0*	32*	79
CCS(=O)(=O)NCCc1csc(C)n1	-0.03	106	/	112	/	/
CCCS(=O)(=O)c1c(S(=O)(=O)CCC)c2ccccn2c1C(=O)OC	0.24	94	97	92	85	106
COc1ccc(-c2cc(-c3cc(OC)ccc3O)[nH]n2)cc1	-2.1	36	73	21	28*	53
SMILES	PTK2B oligo ant	PTEN del growth	Lung fibro prol	HCT116 bCat-KO	H69AR growth 86K	HUVEC prolif 384
Cc1ccc(C(=O)COC(=O)c2cn(-c3ccccc3)nc2-c2ccccc2)cc1[N+](=O)[O-]	/	105	/	87	/	/
Cc1nn(Cc2ccc(Cl)cc2)c(C)c1NC(=O)C(c1ccccc1)c1ccccc1	0.43	68	/	79	/	/
O=C(NC(=S)NCC1CCCO1)c1ccc([N+](=O)[O-])cc1 (stereo not drawn)	/	96	/	96	/	/
O=C(Cn1nnc(-c2ccccc2NC(=O)c2cccs2)n1)Nc1ccccc1	-1.7	52	86	61	15*	59
Cc1ccc(-c2nn(CC(=O)NCCN3CCOCC3)c(=O)c3ccccc23)cc1	1.1	95	100	87	93	95
Cc1c(NC(=O)CSc2ccc3c(c2)OCCO3)c(=O)n(-c2ccccc2)n1C	0.16	96	101	101	95	97
CN1C(=O)C(O)(CC(=O)c2ccccc2O)c2cc(Br)ccc21 (stereo not drawn)	/	22	77	30	20*	55
COC(=O)c1cc(=O)n(CCc2ccccc2F)c(=Nc2ccc(F)c(Cl)c2)s1	/	11	16*	8	1.5*	8.9*
COC(=O)C(NC(=O)c1ccc(Cl)cc1)(Nc1nc(C)cs1)C(F)(F)F (stereo not drawn)	0.25	91	100	98	89	98
O=C(Nc1ccc(-c2nc3cc(Cl)ccc3c(=O)o2)cc1)c1ccco1	/	85	/	97	/	/
COCCn1c(-c2ccccc2Cl)nc2c(c(=O)c3ccccc3n2C)c1=O	/	59	/	60	/	/
O=C(NCCCN1CCOCC1)c1ccccc1-c1ccccc1	0.45	114	100	97	97	81
CCn1c(=S)sc2c(=O)n(-c3ccccc3)c(SCC(=O)NCc3ccco3)nc21	-2.5	75	100	82	82	94
Cc1nc([N+](=O)[O-])c(Br)n1CC(=O)c1ccccc1	0.07	33	87	47	35*	77
CCC(C)N1C(=O)/C(=C/c2c(NCCCOC(C)C)nc3c(C)cccn3c2=O)SC1=S (stereo not drawn)	-3.1*	81	100	71	80	91
COc1ccc(Cn2nnnc2C(c2ccccc2)N2CCN(C3CCCC3)CC2)cc1 (stereo not drawn)	0.16	92	97	90	99	102
O=C(CSc1nnc(-c2ccccc2)n1Cc1ccccc1)N1CCOCC1	0.16	107	88	108	80	98
Cc1ccc2c(c1)c1c(n2CC(O)Cn2c(C)nc3ccccc32)C(=O)CCC1 (stereo not drawn)	/	42	92	36	81	74
C#CCNC(=O)/C=C/c1ccc(OC)cc1	/	92	/	99	/	/
COc1cccc(C(=O)Nc2nc3ccccc3[nH]2)c1	0.1	81	60	75	32*	68
O=C(NNC(=S)Nc1ccc(Cl)cc1Cl)C1CC1	/	99	/	93	/	/
Cc1ccc(N(CC(=O)NCCc2ccc(F)cc2)S(=O)(=O)c2ccc(Cl)c([N+](=O)[O-])c2)c(C)c1	/	1.4*	/	1.5*	/	/
N#C/C(=C/c1ccc(OCc2ccccc2)cc1)C(=O)NC1CCCCC1	0.96	96	/	85	/	/
COc1ccc(/C(C)=N/OCC(=O)N2CC3(C)CC2CC(C)(C)C3)cc1 (stereo not drawn)	0.2	80	/	83	/	/
COc1cccc2cc(C(=O)NCc3ccco3)c(=Nc3ccc(C(=O)O)cc3)oc12	0.69	49	85	67	12*	78
